Results taken from ChEMBL document CHEMBL3526140, “Prediction of human intestinal absorption of the prodrug temocapril by in situ single-pass perfusion using rat intestine with modified hydrolase activity” (Drug Metab Dispos, 2011).

Experiments:
[1] = Drug hydrolysis in Wistar rat jejunal S9 fraction; format: ADME, Jejunum
How it was run: (§1)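 Duodenal or jejunal mucosa from fasted rats homogenized in 50 mM HEPES (pH 7.4) with 1.15% KCl; S9 is the 9000 g supernatant. S9 pre-incubated 5 min at 37°C, then drug added at 10–500 µM final (1% DMSO). Run for 20 min, stopped with acetonitrile, temocaprilat formed measured by HPLC. Km and Vmax from Michaelis–Menten nonlinear fit. Inhibitor (1 mM BNPP) pre-incubated 5 min. Results as % of control.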

Jejunum [2] = test: Drug uptake in Wistar rat jejunum pre-perfused with 400 uM CES inhibitor BNPP assessed as rate of temocaprilat appearance at 100 uM at pH 6.4 by in-situ single-pass perfusion method; format: ADME; details: in vivo, pH 6.4, 100 µM
How it was run: (§2)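 Same in situ jejunal single-pass perfusion, with carboxylesterase blocked by pre-perfusing the lumen with 400 µM BNPP for 40 min. Then 100 µM drug in luminal phosphate buffer (pH 5.4 or 6.4) at 0.2 ml/min. Vascular Krebs–Henseleit (pH 7.4) at 2.5 ml/min. Luminal, vascular and tissue levels measured by HPLC. Rates are luminal disappearance and appearance in lumen or mesenteric vein. Mean ± S.D., n = 3.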

[3] = Drug hydrolysis in Wistar rat duodenal S9 fraction in presence of 1 mM CES inhibitor BNPP; format: ADME, Duodenum; how it was run: as §1
Jejunum [4] = test: Apparent hydrolytic clearance in Wistar rat jejunum at 100 uM at pH 5.4 by in-situ single-pass perfusion method; format: ADME, tissue-based; details: in vivo, pH 5.4, 100 µM
How it was run: (§3)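 Rats fasted 18–24 h, anesthetized with intraperitoneal pentobarbital. Isolated cannulated jejunal segment kept at 37°C in Krebs–Henseleit buffer with 3% BSA and 10 mM glucose. Vascular perfusion with Krebs–Henseleit (pH 7.4) at 2.5 ml/min. Lumen perfused at 0.2 ml/min with phosphate buffer (pH 5.4, 6.4 or 7.4) containing 100 µM drug plus FD-4. Luminal and vascular samples assayed by HPLC (UV 258 nm). Parameters normalized to 10 cm intestine. Mean ± S.D., n = 3–6.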

Jejunum [5] = test: Intracellular drug level in Wistar rat jejunum treated with Temocaprilat at 100 uM at pH 5.4 by in-situ single-pass perfusion method; format: ADME, tissue-based; details: in vivo, pH 5.4, 100 µM
Jejunum [6] = test: Intracellular drug level in Wistar rat jejunum at 100 uM at pH 7.4 by in-situ single-pass perfusion method; format: ADME, tissue-based; details: in vivo, pH 7.4, 100 µM; how it was run: as §3
Jejunum [7] = test: Intracellular drug level in Wistar rat jejunum treated with Temocaprilat at 100 uM at pH 7.4 by in-situ single-pass perfusion method; format: ADME, tissue-based; details: in vivo, pH 7.4, 100 µM
Jejunum [8] = test: Intracellular drug level in Wistar rat jejunum treated with Temocaprilat at 100 uM at pH 6.4 by in-situ single-pass perfusion method; format: ADME, tissue-based; details: in vivo
Jejunum [9] = test: Drug uptake in Wistar rat jejunum pre-perfused with 400 uM CES inhibitor BNPP assessed as rate of temocaprilat disappearance at 100 uM at pH 5.4 by in-situ single-pass perfusion method; format: ADME, tissue-based; details: in vivo, pH 5.4, 100 µM; how it was run: as §2
Jejunum [10] = test: Apparent hydrolytic clearance in Wistar rat jejunum at 100 uM at pH 6.4 by in-situ single-pass perfusion method; format: ADME, tissue-based; details: in vivo, pH 6.4, 100 µM; how it was run: as §3
[11] = Permeability in Wistar rat jejunum pre-perfused with 400 uM CES inhibitor BNPP at 100 uM at pH 5.4 by in-situ single-pass perfusion method; format: ADME, tissue-based; details: other: in-situ single-pass perfusion of the jejunum, pH 5.4, with BNPP (CES inhibitor) 400 uM, read-out: Peff (converted)
How it was run: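 Fasted, pentobarbital-anesthetized rats. Jejunum pre-perfused with BNPP (400 µM) for 40 min to inhibit CES. Lumen then perfused at 0.2 ml/min with 100 μM drug in phosphate buffer (pH 5.4 or 6.4). Vascular side received Krebs–Henseleit buffer (pH 7.4) at 2.5 ml/min. Luminal drug quantified by HPLC; Peff normalized to 10 cm segment; mean ± S.D., n = 3.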

[12] = Drug hydrolysis in Wistar rat duodenal S9 fraction; format: ADME, Duodenum; how it was run: as §1
Jejunum [13] = test: Drug degradation in Wistar rat jejunum lumen assessed as rate of drug disappearance at 100 uM by in-situ single-pass perfusion method; format: ADME, tissue-based; how it was run: as §3
Jejunum [14] = test: Apparent absorption clearance in Wistar rat jejunum pre-perfused with 400 uM CES inhibitor BNPP at 100 uM at pH 6.4 by in-situ single-pass perfusion method; format: ADME; details: in vivo, pH 6.4, 100 µM; how it was run: as §2
Jejunum [15] = test: Apparent absorption clearance in Wistar rat jejunum at 100 uM at pH 7.4 by in-situ single-pass perfusion method; format: ADME, tissue-based; details: in vivo, pH 7.4, 100 µM; how it was run: as §3
[16] = Partition coefficient, log P between n-octanol and phosphate buffer at pH 7.4; format: physicochemical
Jejunum [17] = test: Drug uptake in Wistar rat jejunum pre-perfused with 400 uM CES inhibitor BNPP assessed as rate of drug disappearance at 100 uM at pH 5.4 by in-situ single-pass perfusion method; format: ADME, tissue-based; details: in vivo, pH 5.4, 100 µM; how it was run: as §2
Jejunum [18] = test: Drug hydrolysis in perfused Wistar rat jejunum mucosal homogenate at 500 uM assessed per mg protein in presence of 400 uM CES inhibitor BNPP; format: ADME, tissue-based; details: tissue homogenate
How it was run: (§4)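 Jejunal mucosal homogenate or S9 (HEPES pH 7.4/KCl) taken from intact jejunum, or after 40 min perfusion with or without 400 µM BNPP. Protein at 400 µg/ml incubated at 37°C with 500 µM drug. Added BNPP (100 or 1000 µM) pre-incubated 5 min. Temocaprilat formed measured by HPLC and given as nmol/min/mg protein and % of control. Mean ± S.D., n = 4.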

Jejunum [19] = test: Intracellular drug level in Wistar rat jejunum pre-perfused with 400 uM CES inhibitor BNPP at 100 uM at pH 6.4 by in-situ single-pass perfusion method; format: ADME, tissue-based; details: in vivo, pH 6.4, 100 µM; how it was run: as §2
Jejunum [20] = test: Drug uptake in Wistar rat jejunum pre-perfused with 400 uM CES inhibitor BNPP assessed as rate of drug disappearance at 100 uM at pH 6.4 by in-situ single-pass perfusion method; format: ADME, tissue-based; details: in vivo; how it was run: as §2
[21] = Permeability in Wistar rat jejunum at 100 uM at pH 5.4 by in-situ single-pass perfusion method; format: ADME, tissue-based; details: other: in-situ single-pass perfusion of the jejunum, read-out: Peff (converted)
How it was run: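 Rats fasted 18–24 h and anesthetized with intraperitoneal pentobarbital. Jejunal loop perfused at 0.2 ml/min with phosphate buffer (pH 5.4, 6.4 or 7.4) containing 100 μM drug and FD-4 (0.1 mg/ml). Vascular perfusate was Krebs–Henseleit bicarbonate buffer (pH 7.4) at 2.5 ml/min, segment kept at 37°C. Drug and metabolite measured by HPLC (UV 258 nm). Peff normalized to 10 cm intestine; mean ± S.D., n = 3–6.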

[22] = Drug hydrolysis in intact Wistar rat jejunal S9 fraction at 500 uM assessed per mg protein; format: ADME, Jejunum; details: s9, 500 µM; how it was run: as §4
Jejunum [23] = test: Intracellular drug level in Wistar rat jejunum pre-perfused with 400 uM CES inhibitor BNPP at 100 uM at pH 5.4 by in-situ single-pass perfusion method; format: ADME, tissue-based; details: in vivo, pH 5.4, 100 µM; how it was run: as §2
Jejunum [24] = test: Drug uptake in Wistar rat jejunum mesenteric vein assessed as rate of drug appearance at 100 uM by in-situ single-pass perfusion method; format: ADME, tissue-based; details: in vivo; how it was run: as §3
[25] = Drug hydrolysis in intact Wistar rat jejunal S9 fraction at 500 uM assessed per mg protein in presence of 100 uM CES inhibitor BNPP; format: ADME, Jejunum; details: s9, 500 µM; how it was run: as §4
Jejunum [26] = test: Drug uptake in Wistar rat jejunum pre-perfused with 400 uM CES inhibitor BNPP assessed as rate of temocaprilat appearance at 100 uM at pH 5.4 by in-situ single-pass perfusion method; format: ADME, tissue-based; details: in vivo, pH 5.4, 100 µM; how it was run: as §2
Jejunum [27] = test: Apparent absorption clearance in Wistar rat jejunum at 100 uM at pH 6.4 by in-situ single-pass perfusion method; format: ADME, tissue-based; details: in vivo; how it was run: as §3

Km [1]: 47.3 µM
CL (Jejunum [2]): 0.604 nmol/min
Stability [3]: Stable
CL (Jejunum [4]): 34.4 µL/min
Drug uptake (Jejunum [5]): 34.2 nmol/g
Drug uptake (Jejunum [6]): 1.02 nmol/g
Drug uptake (Jejunum [7]): 17.6 nmol/g
Drug uptake (Jejunum [8]): 18.1 nmol/g
CL (Jejunum [9]): 1.01 nmol/min
CL (Jejunum [10]): 35.4 µL/min
Papp at 100 µM [11]: 49.8 ×10⁻⁶ cm/s
Km [12]: 47.4 µM
Drug degradation (Jejunum [13]): 3.89 nmol/min
CL(app) (Jejunum [14]): 7.64 µL/min
CL(app) (Jejunum [15]): 1.23 µL/min
logD [16]: 0.1
CL (Jejunum [17]): 2.98 nmol/min
Drug degradation (Jejunum [18]): 2.05 nmol/min
Drug uptake (Jejunum [19]): 15.4 nmol/g
CL (Jejunum [20]): 2.44 nmol/min
Papp at 100 µM [21]: 76 ×10⁻⁶ cm/s
Drug degradation [22]: 4.46 nmol/min
Drug uptake (Jejunum [23]): 20.6 nmol/g
Drug uptake (Jejunum [24]): 0.147 nmol/min
Drug degradation [25]: 1.13 nmol/min
CL (Jejunum [26]): 1.01 nmol/min
CL(app) (Jejunum [27]): 1.59 µL/min
Compound: CCOC(=O)[C@H](CCc1ccccc1)N[C@H]1CS[C@H](c2cccs2)CN(CC(=O)O)C1=O [TEMOCAPRIL]
